Each structure is given as a SMILES string.

The term IC50 denotes the concentration that gives 50% inhibition. A word on the residual activity: it is the signal under treatment as a percentage of the control signal.

Data set [1] in a line: Cytotoxicity against human Hep3B cells by MTT assay. Type of data set: functional, cell-based, Hep 3B2. On the technique in general: Formazan colour is commonly taken as a measure of viable cells.
In a further data set the test system is MCF7. The data set can be described thus: Cytotoxicity against human MCF7 cells by MTT assay. Type of data set: functional, cell-based.
Data set [2] has as its system RAW264.7. The data set can be described thus: Antiinflammatory activity in mouse RAW264.7 cells assessed as residual LPS-induced iNOS protein level at 10 uM by Western blotting analysis. (Immunoblotting shows a protein as a band on a membrane.)
Data set [3] has as its system RAW264.7. The data set can be described thus: Antiinflammatory activity in mouse RAW264.7 cells assessed as inhibition of LPS-induced COX2 protein expression at 10 uM by Western blotting analysis. Type of data set: functional. In a few lines: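 RAW264.7 macrophages (ATCC) stimulated with LPS and treated at 10 μM. iNOS and COX-2 protein levels were quantified by immunoblot and expressed as % of LPS-only control cells (100%). Means ± SEM, n = 6.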

A further data set deals with HepG2. As to the kind of experiment: Cytotoxicity against human HepG2 cells by MTT assay. The class given is functional, cell-based.
The subject of data set [4] is beta-actin protein expression. The data set can be described thus: Toxicity in mouse RAW264.7 cells assessed as inhibition of beta-actin protein expression at 10 uM by Western blotting analysis; values are per cent of control.
For another data set, the system named is MDA-MB-231. The data set can be described thus: Cytotoxicity against human MDA-MB-231 cells by MTT assay. Type of data set: functional, cell-based.

As to `COc1cccc2c1C(=O)c1c(O)c3c(c(O)c1C2=O)C[C@@](O)(C(=O)CO)C[C@@H]3O[C@H]1C[C@H](N)[C@H](O)[C@H](C)O1` [DOXORUBICIN], the concentration for half-maximal inhibition (IC50) in data set [1] worked out at 0.7 µM.

Turning to `CC1=C(C)C(=O)O[C@@H]([C@@H](C)[C@H]2CC[C@H]3[C@@H]4CCC5=CC(=O)C=C[C@]5(C)[C@H]4CC[C@]23C)C1` [MINABEOLIDE 1], the IC50 in the data set with MCF7 amounted to 18.7 µM; in the data set on HepG2, 5.2 µM. In addition, the residual iNOS protein level at 10 µM in the data set with RAW264.7 [2] was 9.6%. Further, in the data set on RAW264.7 [3], the COX-2 expression (% of LPS control) at 10 µM was found to be 18.3%.

Consider `CC(=O)OC[C@]12CC[C@H]3[C@@H](CCC4=CC(=O)C=C[C@@]43C)[C@@H]1CC[C@@H]2[C@H](C)[C@H]1CC(C)=C(C)C(=O)O1` [MINABEOLIDE 2], for which, in the data set on RAW264.7 [2], the residual iNOS protein level at 10 µM is 45.7%. In addition, in the data set on RAW264.7 [3], the COX-2 expression (% of LPS control) at 10 µM came out at 51.2%.

With `C[C@@H]([C@H]1CC[C@H]2[C@@H]3CCC4=CC(=O)C=C[C@]4(C)[C@H]3CC[C@]12C)[C@H]1CC[C@H](C)C(=O)O1` [MINABEOLIDE 4], the residual iNOS protein level at 10 µM in the data set with RAW264.7 [2] turned out to be 23.2%. The COX-2 expression (% of LPS control) at 10 µM with RAW264.7 [3] turned out to be 22.4%.

On to `CC(=O)OC[C@]12CC[C@H]3[C@@H](CCC4=CC(=O)C=C[C@@]43C)[C@@H]1CC[C@@H]2[C@H](C)[C@H]1CC[C@H](C)C(=O)O1` [MINABEOLIDE 5], for which, in the data set with RAW264.7 [2], the residual iNOS protein level at 10 µM was 6.3%. In addition, the COX-2 expression (% of LPS control) at 10 µM in the data set with RAW264.7 [3] was found to be 31.3%.

As to `CC1=C(C)C(=O)O[C@@H]([C@@H](C)[C@H]2CC[C@H]3[C@@H]4CCC5=CC(=O)C=C[C@]5(C)[C@H]4CC[C@]23C=O)C1` [PARAMINABEOLIDE A], in the data set on RAW264.7 [2], the residual iNOS protein level at 10 µM amounted to 11%. Moreover, in data set [4], the residual activity at 10 µM was determined as 66.5%. The IC50 in the data set on HepG2 is 8 µM.

`CC(=O)OC[C@]12CC[C@H]3[C@@H](CCC4=CC(=O)C=C[C@@]43C)[C@@H]1CC[C@@H]2[C@H](C)[C@H]1C[C@H](C)[C@H](C)C(=O)O1` [PARAMINABEOLIDE B]: the IC50 in the data set on MCF7 amounted to 14.9 µM; in the data set with MDA-MB-231, 19.3 µM. Further, the residual iNOS protein level at 10 µM in the data set on RAW264.7 [2] is 7.3%.

`CC(=O)OC[C@]12CC[C@H]3[C@@H](CCC4=CC(=O)C=C[C@@]43C)[C@@H]1CC[C@@H]2[C@H](C)[C@H](O)[C@@H]1OC(=O)[C@H](C)[C@H]1C` [PARAMINABEOLIDE C]: in the data set on RAW264.7 [2], the residual iNOS protein level at 10 µM was 37.9%.

For the molecule `C[C@H]([C@H](O)[C@@H]1OC(=O)[C@H](C)[C@@H]1C)[C@H]1CC[C@H]2[C@@H]3CCC4=CC(=O)C=C[C@]4(C)[C@H]3CC[C@]12C` [PARAMINABEOLIDE D], the residual iNOS protein level at 10 µM in the data set on RAW264.7 [2] turned out to be 43.3%.

For the origin of these results see ChEMBL document CHEMBL1782008, “Paraminabeolides A-F, cytotoxic and anti-inflammatory marine withanolides from the soft coral Paraminabea acronocephala” (J Nat Prod, 2011).
